In the library only some 2% were active in any assay of this set; here they are far more common.
PPC-1+TRAIL kill: compounds killing PPC-1 cancer cells with TRAIL present, primary screen, TRAIL potentiator project, ATPLite luminescence, uHTS; PPC-1 cells + TRAIL, ATPLite viability luminescence; cell killing (% activity), % at 4 µM or 5 µM; 0.41% of 220,000 active;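 active = cell killing above 50% in the first pass at 4 µM, then a duplicate retest at 5 µM averaging 50% or more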;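 note: plate controls were cells with TRAIL plus DMSO for no effect and medium-only wells lacking cells for full effect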
HSP90 refold inh: HSP90 inhibitors, primary screen, cell lysate, luminescence; Heat shock protein HSP 90 (rabbit reticulocyte lysate; luciferase refolding); Rabbit reticulocyte lysate, luciferase refolding luminescence, 3 h; inhibition, % at 5.6 µM; 0.91% of 290,000 active;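 active = inhibition above the screen-wide mean plus 3 SD, computed separately per campaign, cut at about 16% in these data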;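 note: 0% = DMSO wells and 100% = 60 µM geldanamycin wells; inhibitors lower the luminescence because luciferase stays unfolded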
FLuc stim CS: FLuc activators, initial screening, artefact control for FLuc-dependent activation tests, biochemical, ATPlite luminescence; activation factor at 10 µM; 200,000 tested, under 10 active; Luciferin 4-monooxygenase (Photinus pyralis), P08659; AID 1027, 2008; ATPlite luciferase biochemical, 10 min; 0 = ATP-free wells, 1 = DMSO control;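 active = luciferase activation factor, scaled between plate controls, of at least 2 with compound at 10 µM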
Target sequence (P08659 whole entry, looked up): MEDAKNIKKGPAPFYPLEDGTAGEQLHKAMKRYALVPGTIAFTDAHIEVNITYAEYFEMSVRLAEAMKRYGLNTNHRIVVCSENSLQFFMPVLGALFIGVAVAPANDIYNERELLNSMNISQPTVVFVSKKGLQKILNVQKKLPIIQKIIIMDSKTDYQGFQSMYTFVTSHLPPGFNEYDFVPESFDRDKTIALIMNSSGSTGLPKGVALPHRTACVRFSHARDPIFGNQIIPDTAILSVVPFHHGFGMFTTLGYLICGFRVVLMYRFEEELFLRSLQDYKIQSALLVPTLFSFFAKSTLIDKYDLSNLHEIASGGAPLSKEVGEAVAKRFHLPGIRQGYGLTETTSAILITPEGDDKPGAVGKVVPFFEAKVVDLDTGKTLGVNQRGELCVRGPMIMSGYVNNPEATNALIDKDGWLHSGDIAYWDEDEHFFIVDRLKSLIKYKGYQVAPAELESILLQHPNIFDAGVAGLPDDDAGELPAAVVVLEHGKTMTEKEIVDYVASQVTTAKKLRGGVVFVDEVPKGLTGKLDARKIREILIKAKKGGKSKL
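Assay system: Luciferase/luciferin detection reagent, cell-free biochemical luciferase assay / Also added: ATP substrate / Schedule: 10 min at ambient temperature / Measured by: luminescence measurement of luciferase light output / Benchmarks: low control with PBS replacing ATP, high control enzyme plus ATP without compound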
C8 TRAIL sens: viability loss with TRAIL in NB7+C8 cells, primary screen, TRAIL sensitizer project, cell-based, ATPlite luminescence; inhibition (viability loss, TRAIL sensitization), % at 10 µM; 1% of 360,000 active;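 active = compounds causing at least 50% loss of cell viability in the single-dose screen, relative to plate controls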
FLuc inh counter: firefly luciferase enzyme inhibitors, primary screen, artefact control for luciferase-based inhibitor screens, biochemical, luminescence, ATPLite; 1.5% of 200,000 active; AID 1006, 2008; inhibition, % at 10 µM; Luciferin 4-monooxygenase (Photinus pyralis), P08659; 10 min;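 active = inhibition above about 50% when tested at 10 µM, limit read from the data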
HSP90 inh confirm: HSP90 inhibitors, confirmation, cell lysate, luminescence | shares compounds with HSP90 refold inh | rabbit reticulocyte lysate, luciferase refolding luminescence, 3 h | inhibition, % at 5.9 µM | 64% of 2,300 active; in the data active = inhibition above about 18%;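 note: 0% = vehicle wells and 100% = reference inhibitor wells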
luciferase ctr: firefly luciferase inhibitors, HSP90 counter-screen, confirmation, artefact control for HSP90 inhibitor project, biochemical, luminescence, triplicate; inhibition, % at 5.9 µM; shares compounds with HSP90 refold inh; AID 1847, 2009; 48% of 2,300 active; purified native firefly luciferase;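 active = inhibition above the mean inhibition of all tested sample wells plus 3 SD, cut at about 10% in these data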;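 note: 0% = DMSO with luciferase and 100% = wells lacking luciferase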
* = called active by the depositor; / = not tested or not shown.

SMILES	PPC-1+TRAIL kill	HSP90 refold inh	FLuc stim CS	C8 TRAIL sens	FLuc inh counter	HSP90 inh confirm	luciferase ctr
COC(=O)c1ccc(N=Nc2c(C)[nH]n(-c3ccccc3)c2=O)cc1	/	26*	/	-7	/	30*	-4
Cc1nc(NCc2ccco2)c2c(C)c(C)sc2n1	8	2	1.1	28	-9	/	/
Cc1cccc(/C(N)=N/OC(=O)COc2ccccc2Cl)c1	14	-2	0.9	-9	6	/	/
Cc1ccc(S(=O)(=O)/N=C2/C=C(Sc3ncn[nH]3)C(=O)c3ccccc32)c(C)c1	46	85*	0.9	/	12	44*	38*
CC[C@]12c3[nH]c4ccc(OC)cc4c3CCN1C(=O)C(CC(=O)NCCCN(C)C)C[C@@H]2C(=O)N1CCN(C(=O)c2ccco2)CC1 (some centres undefined)	/	/	/	-9	/	/	/
Cc1nc(C(F)(F)F)ccc1C(=O)N1CCC1(C)C(=O)NCc1ccc(Cl)cc1 (centres undefined)	/	/	/	-18	/	/	/
C/C(=N\Nc1ccc(Cl)c(C(=O)O)c1)c1ccc(Br)s1	/	22*	/	2	/	1	-10
CCOC(=O)c1sc(-c2ccccc2)nc1C	20	1	0.9	3	9	/	/
CCC1CCCCN1C(=O)c1ccc(OC2CCN(Cc3ccccn3)CC2)cc1 (centres undefined)	/	-1	/	21	/	/	/
C[n+]1ccc(/C=C/c2cccs2)cc1	-13	28*	/	1	/	0	-4
CN(C)c1ccc(N=Cc2cccn2C)cc1	/	22*	/	-4	/	10	-12
Cc1c(/C(O)=C2/C(=O)C(=O)N(CCN3CCOCC3)C2c2ccccn2)cnn1-c1ccccc1 (centres undefined)	-2	76*	0.9	-16	13	22*	36*
O=C(C1CCC(=O)N(C2CC2)C1)N(CCO)Cc1ccccc1 (centres undefined)	/	-5	/	-27	/	/	/
COc1ccc2nc(/C=N/NC(=O)[C@@H]3CCCN3C(=O)OC(C)(C)C)ccc2c1	11	41*	/	-14	/	26*	-1
CC1CCC/C(=C\Nc2ccc(C(=O)O)cc2)C1=O (centres undefined)	3	37*	0.9	3	6	61*	22*
O=S(=O)(c1ccc(Cl)cc1)N1CCN(C(=S)Nc2ccc(F)c(Cl)c2)CC1	1	0	1	-6	1	/	/
COc1ccccc1C(=O)Nc1nc2ccccc2s1	/	91*	/	91*	/	96*	93*
CC(C)C(=O)Nc1nc2cc3c(cc2s1)OCCO3	29	28*	/	30	/	40*	34*
COc1ccc(C(O)c2ncc(-c3cccc(C(F)(F)F)c3)[nH]2)cc1F (centres undefined)	/	/	/	4	/	/	/
Cc1ccc(S(=O)(=O)NC(=O)Cn2nnc(-c3ccccc3)c2COc2ccc3ccccc3c2)cc1	/	/	/	-6	/	/	/
O=C1N=C(N2CCCC2)S/C1=C\C=C\c1ccccc1	17	36*	/	14	/	56*	54*
CCCCC(=O)NC(c1ccc(N(CC)CC)cc1)c1ccc2cccnc2c1O (centres undefined)	/	8	/	10	/	/	/
O=C(NNS(=O)(=O)c1ccc(F)cc1)c1cc2ccccc2cc1O	/	-2	/	-24	/	/	/
OC[C@@H]1CN(Cc2ccccc2)C[C@H](n2cnc3c(Nc4ccccc4)ncnc32)O1	/	/	/	-6	/	/	/
c1ccc(-c2nnc(-c3ccccn3)nc2NC2CCCCC2)cc1	2	22*	1	11	0	16*	-12
SMILES	PPC-1+TRAIL kill	HSP90 refold inh	FLuc stim CS	C8 TRAIL sens	FLuc inh counter	HSP90 inh confirm	luciferase ctr
Cc1cc2nc(-c3cccnc3SCC(=O)NCc3ccco3)[nH]c2cc1C	/	18*	/	61*	/	23*	7
CCOc1ccc(/C=N/NC(=O)c2ccccc2NC(=O)c2ccc(OC)cc2)cc1	36	19*	0.1	76*	94*	10	-25
CCC(C)NC(=O)C1CCN(S(=O)(=O)c2ccc3[nH]c(=O)ccc3c2)CC1 (centres undefined)	/	-8	/	5	/	/	/
C/C(=N\O)C(=O)NCCN(C)C	14	-4	1	2	-4	/	/
CCOC(=O)N(C)c1c(CC)nc2c(OCc3ccc(S(C)(=O)=O)cc3)cccn12	/	/	/	-4	/	/	/
CCCc1ccc(OCc2ccc(C(=O)N3CCSCC3)o2)cc1	/	52*	/	-8	/	55*	8
CN(C)C1CN(Cc2cn(Cc3cccc(C(F)(F)F)c3)nn2)S(=O)(=O)C1 (centres undefined)	/	/	/	1	/	/	/
CN(C)C(=O)c1cccc(-c2cccc3nccn23)c1	/	/	/	-8	/	/	/
O=C(CN1CCC(NC(=O)Cc2ccccc2)CC1)Nc1ccccc1Br	10	6	1	-1	-3	/	/
C=CCNc1nc(-c2ccc3c(c2)OCCO3)cs1	/	19*	/	21	/	33*	32*
O=C(OCc1cn([C@@H]2CN(Cc3cccs3)[C@@H](c3ccccc3)C[C@H]2O)nn1)c1ccccc1	/	/	/	-8	/	/	/
Oc1ccccc1Nc1nc(NCc2ccco2)c2ccccc2n1	8	28*	/	11	/	5	-1
Cc1ccc(C(=O)/C=C\Nc2ccc(C)c(C)c2)cc1	31	-3	0.7	31	29	/	/
CCc1nnc(N/N=C/c2c(C)[nH]c3ccccc23)n1N	5	75*	1	-9	-4	-1	-3
Cc1nc(NC(=O)c2cc3ccccc3o2)sc1C	/	40*	/	54*	/	54*	47*
CC(=O)c1sc(NC(=O)C2COc3ccccc3O2)nc1C (centres undefined)	/	43*	0.4	-11	60*	70*	66*
CC(=O)c1c(N2CCN(c3cccc(Cl)c3)CC2)nc(=S)n(-c2ccccc2)c1C	12	-1	1.1	24	-9	/	/
CC(=O)Nc1sc(NC(=O)c2ccccc2)nc1-c1cccs1	2	-2	1.1	10	-6	/	/
COc1ccc(NC(=O)c2cccnc2SC)cc1S(=O)(=O)N1CCCCC1	14	-3	1.1	-6	-7	/	/
COCC(C)n1c(C)cc(C(=O)COC(=O)c2nn(C)c(=O)c3ccccc23)c1C (centres undefined)	/	/	/	18	/	/	/
NNc1ncnc2c1cnn2-c1ccccc1	-4	-2	0.9	5	15	/	/
CN(Cc1cn(Cc2ccc(Cl)cc2)nn1)C1CN(Cc2cn(Cc3ccc(Cl)cc3)nn2)S(=O)(=O)C1 (centres undefined)	/	/	/	9	/	/	/
Cc1nnc2sc(-c3ccc(N(C)C)cc3)nn2c1=O	/	20*	/	17	/	8	-10
CC(=O)/C(N=Nc1ccc2c(c1)OCCO2)=C(\C)O	5	25*	0.7	6	30	45*	56*
O=C(O)/C=C/c1cnn(-c2ccccc2)c1	12	53*	1	-21	4	59*	38*
C/C(=N\OCc1cccc(C(=O)O)c1)c1ccc(Cl)cc1	8	71*	/	25	/	86*	87*
CC1=C(C(=O)N(C(C)C)C(C)C)CC(CC(=O)NCc2cccs2)C(=O)N1CCC1=CCCCC1 (centres undefined)	/	/	/	-5	/	/	/

Bioassay records (PubChem)
